Published values from different studies.
Protocols differ between the studies behind these lines.
Target: Vascular endothelial growth factor receptor 1 (FLT1, Homo sapiens, UniProt P17948)

| Compound | read-out | method | tested at | remaining binding |
| --- | --- | --- | --- | --- |
| C[C@@H](c1ccc(-n2cnc3c(N)ncnc32)cc1)N1CCc2nn(C)c(Cc3ccccc3)c2C1=O | binding | competition with immobilised ligand | 0.1 µM | 81% |
| C[C@H]1CCN(c2nccc(-c3cnn4ncccc34)n2)C1 | binding | – | 1 µM | 100% |
| COc1ncc2cc3ccccc3nc2c1C#N | cell-free assay | competition with immobilised ligand | 5 µM | 95% |
| COc1ccc2c(c1)O[C@@H](c1ccc(OC)c(OC)c1)C[C@H]2NC(=O)C1(c2ccc3c(c2)OC(F)(F)O3)CC1 | cell-free assay | competition with immobilised ligand | 1 µM | 100% |
| Cc1cnn2ncc(-c3ccnc(N(C)C)n3)c2c1 | binding | – | 1 µM | 97% |
| O=C(NCC1CCOCC1)c1n[nH]cc1NC(=O)c1c(F)cccc1F | binding | competition with immobilised ligand | 1 µM | 90% |
| Nc1ncc2c(n1)-c1c([nH]c3ccc(C#CC4CC4)cc13)CCCC2 | binding | competition with immobilised ligand | 1 µM | 91% |
| O=C(c1ccc(Nc2ncc(Cl)c(-c3ccc(Cl)s3)n2)cc1)N1CCC(N2CCCC2)CC1 | binding | competition with immobilised ligand | 1 µM | 1.2% |
| CN([C@@H]1CCc2c(CC(=O)O)c3cc(S(C)(=O)=O)ccc3n2C1)S(=O)(=O)c1ccc(F)cc1 | cell-free assay | competition with immobilised ligand | 1 µM | 88% |
| CN(C)c1nccc(-c2cnn3ncccc23)n1 | binding | – | 1 µM | 100% |
| O=C(c1ccc(Nc2ncc(Cl)c(-c3cc4ccccc4s3)n2)cc1)N1CCC(N2CCCC2)CC1 | binding | competition with immobilised ligand | 1 µM | 6.2% |
| N[C@H]1CCN(c2nccc(-c3cnn4ncccc34)n2)C1 | binding | – | 1 µM | 99% |
| CCOC(=O)c1cc2cc(-c3cc(C(=O)NCc4ccc(C(=O)O)cc4)nn3C)ccc2[nH]1 | cell-free assay | competition with immobilised ligand | 0.1 µM | 97% |
| O=C(NCCCN1CCOCC1)c1ccc(Nc2ncc(Cl)c(-c3ccc(Cl)s3)n2)cc1 | binding | competition with immobilised ligand | 1 µM | 5.7% |
| CN(CCCC(F)(F)F)c1nccc(-c2cnn3ncccc23)n1 | binding | – | 1 µM | 100% |
| CCN(CC)CCCCNc1ncc2cc(-c3cc(OC)cc(OC)c3)c(NC(=O)NC(C)(C)C)nc2n1 | cell-free assay | competition with immobilised ligand | 1 µM | 8% |
| O=c1nc(-c2ccccn2)sc2ccccc12 | cell-free assay | competition with immobilised ligand | 1 µM | 100% |
| CNC(=O)[C@@H]1CC[C@@H](n2c(-c3ccc4cnccc4c3)nc3ccc(C(=O)NCc4cccc(C(N)=O)c4)cc32)C1 | binding | competition with immobilised ligand | 1 µM | 100% |
| Cc1cc(NC(=O)c2cccc(S(F)(F)(F)(F)F)c2)cc(-n2ccn3nc(-c4cccnc4)cc23)c1 | cell-free assay | competition with immobilised ligand | 1 µM | 100% |
| COc1cnc(Nc2cccc(S(N)(=O)=O)c2)nc1N1CCN(c2ccccc2)CC1 | binding | competition with immobilised ligand | 1 µM | 97% |
| CN(C)c1ncc(F)c(-c2cnn3ncccc23)n1 | binding | – | 1 µM | 100% |
| O=C1CCc2cc(Nc3cc(OC4CCOCC4)c([N+](=O)[O-])cc3Cl)ccc2N1 | cell-free assay | competition with immobilised ligand | 1 µM | 100% |
